The pIC50 is the negative decadic logarithm of the IC50, by convention in mol/L.

Holding throughout (assay type): functional, cell-based
Assay [1] relates to CCRF-CEM. In words: Antiproliferative activity against human CEM cells after 72 hrs by MTT assay. The method in brief:
(§1)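 MTT read-out of tumour cell proliferation after 72 h of drug exposure. IC50 is the drug concentration giving 50% inhibition of proliferation. Each experiment was repeated three times under identical conditions.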
A general note: Tetrazolium dyes change colour on reduction, which living cells bring about.

The subject of the next assay is Bel-7402. Briefly: Antiproliferative activity against human Bel7402 cells after 72 hrs by MTT assay. The following applies: Bel-7402, 72 h. In a few lines:
as §1

The subject of the next assay is HepG2. Briefly: Antiproliferative activity against human HepG2 cells after 72 hrs by MTT assay. The conditions noted are these: HepG2, 72 h. The method in brief: as §1
The next assay concerns SMMC-7721. In words: Antiproliferative activity against human SMMC7721 cells after 72 hrs by MTT assay. The conditions noted are these: SMMC-7721, 72 h. In a few lines: as §1
Assay [2] has as its system CCRF-CEM. Briefly: Effect on necrosis-mediated morphological changes in human CEM cells assessed as destruction of cytoplasm and nucleic membrane at IC75 after 12 hrs by Giemsa staining. The method in brief:
(§2)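 After 12 h of drug incubation, CEM cells were spun onto slides by cytospin, air-dried, fixed with methanol and Giemsa-stained. Morphology was examined at 400× magnification.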

Assay [3] deals with CCRF-CEM. In words: Cell cycle arrest in human CEM cells assessed as accumulation at G2/M phase at 0.69 uM after 12 hrs by flow cytometry. In a few lines:
(§3)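 CEM cells were left untreated or drug-exposed for 12 h at 37 °C, then collected, fixed in methanol and DNA-stained with a fluorescent dye. Cell-cycle distribution was read by flow cytometry using a conventional cell cycle protocol, with untreated cells as reference.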

The subject of assay [4] is CCRF-CEM. In words: Effect on necrosis-mediated morphological changes in human CEM cells assessed as destruction of cytoplasm and nucleic membrane at 0.69 uM after 12 hrs by Giemsa staining. The method in brief: as §2
Assay [5] has as its system CCRF-CEM. In words: Effect on apoptosis-mediated morphological changes in human CEM cells at 3.2 uM after 12 hrs by Giemsa staining. In a few lines: as §2
In assay [6] the test system is CCRF-CEM. Briefly: Cell cycle arrest in human CEM cells assessed as accumulation at G2/M phase at 3.2 uM after 12 hrs by flow cytometry. The following applies: 0.1 uM, in the assay text read “0.1 uM” for “3.2 uM”. The method in brief:
as §3
(In flow cytometry, cells or beads pass a laser one at a time.)

Assay [7] relates to CCRF-CEM. Briefly: Cell cycle arrest in human CEM cells assessed as accumulation at G2/M phase at 0.1 uM after 12 hrs by flow cytometry. In a few lines: as §3

pIC50: −log10 of the molar value. Active and inactive are the calls of the source. The rule behind the calls is not given here.

On to `CNC(=O)NC(=O)c1cccc(NC(=O)C(C)Br)c1` (configuration not stated), for which the pIC50 in the assay on CCRF-CEM [1] was 5.03. As for `CNC(=O)NC(=O)c1cccc(NC(=O)C(C)Cl)c1` (configuration not stated), the pIC50 in the assay with CCRF-CEM [1] is < 4.70. As to `O=C(CBr)Nc1cccc(C(=O)NC(=O)Nc2ccccn2)c1`, the pIC50 was 6.15 in the assay with CCRF-CEM [1], 5.92 in the assay with Bel-7402, 6.05 with HepG2 and 6.03 in the assay on SMMC-7721. In addition, the outcome in the assay with CCRF-CEM [2] was Active. The compound `O=C(CBr)Nc1cccc(C(=O)NC(=O)Nc2ccc3c(c2)OCO3)c1` gave a pIC50 in the assay on CCRF-CEM [1] of 5.82. Turning to `COc1cc(NC(=O)NC(=O)c2cccc(NC(=O)CBr)c2)cc(OC)c1OC`, the pIC50 was 6.48 in the assay on CCRF-CEM [1], 5.85 in the assay on Bel-7402, 6.09 with HepG2 and 6.17 with SMMC-7721. The result with CCRF-CEM [3] was inactive. Moreover, in the assay on CCRF-CEM [4], the result was Active.

In the assay on CCRF-CEM [1], `O=C(CBr)Nc1cccc(C(=O)NC(=O)Nc2ccccc2)c1` gave a pIC50 of 5.30. As for `CC(Br)C(=O)Nc1cccc(C(=O)NC(=O)Nc2ccccc2)c1` (configuration not stated), the pIC50 in the assay with CCRF-CEM [1] was < 4.70. On the same count and under the same terms, the figure for `NC(=O)NC(=O)/C=C/c1cccc(NC(=O)CBr)c1` is 5.86. As to `CC(Br)C(=O)Nc1cccc(C(=O)NC(=O)Nc2ccc3c(c2)OCO3)c1` (configuration not stated), the pIC50 in the assay on CCRF-CEM [1] was 4.92. For `CNC(=O)NC(=O)c1cccc(NC(=O)CBr)c1`, the pIC50 with CCRF-CEM [1] is 5.50. As for `COc1cc(NC(=O)NC(=O)c2cccc(NC(=O)C(C)Br)c2)cc(OC)c1OC` (configuration not stated), the pIC50 in the assay on CCRF-CEM [1] is 5.88.

As to `NC(=O)NC(=O)Cc1cccc(NC(=O)CCl)c1`, the pIC50 with CCRF-CEM [1] is 4.90.

`CC(Br)C(=O)Nc1cccc(C(=O)NC(N)=O)c1` (configuration not stated): the pIC50 is 5.95 with Bel-7402, 5.92 in the assay on HepG2 and 5.03 in the assay on SMMC-7721. In the assay with CCRF-CEM [5], the outcome was Active. Compound `CNC(=O)NC(=O)c1cccc(NC(=O)CCl)c1` gave a negative logarithm of the IC50 (pIC50) in the assay with CCRF-CEM [1] of 5.04.

On to `CC[C@]1(O)C[C@H]2CN(CCc3c([nH]c4ccccc34)[C@@](C(=O)OC)(c3cc4c(cc3OC)N(C=O)[C@H]3[C@@](O)(C(=O)OC)[C@H](OC(C)=O)[C@]5(CC)C=CCN6CC[C@]43[C@@H]65)C2)C1` [VINCRISTINE], for which the values for the pIC50 in the assay with Bel-7402 and in the assay with SMMC-7721 were 7.40 and 4.28, respectively. Moreover, the outcome in the assay with CCRF-CEM [6] and with CCRF-CEM [7] was Active.

In the case of `CC(Br)C(=O)Nc1cccc(CC(=O)NC(N)=O)c1` (configuration not stated), the pIC50 in the assay with CCRF-CEM [1] was < 4.70.

In the assay on CCRF-CEM [1], `CC(Br)C(=O)Nc1cccc(C(=O)NC(=O)Nc2ccccn2)c1` (configuration not stated) had a pIC50 of 5.21.

Source of the values: ChEMBL document CHEMBL1143300, “Synthesis and activity evaluation of benzoylurea derivatives as potential antiproliferative agents” (Bioorg Med Chem Lett, 2009).
